In ChEMBL document CHEMBL2311419, “Discovery of coumarin-dihydropyridine hybrids as bone anabolic agents” (J Med Chem, 2013):
The source made the active and inactive calls. The calls are words filed in the database; no cut-off is given here.

How the values were obtained:
[1] = species: Mus musculus; test: Stimulation of alkaline phosphatase activity in mouse calvarial osteoblasts at 1 pM to 1 uM after 48 hrs by spectrophotometric analysis
Procedure, shortened: (§1)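 Calvarial osteoblasts were exposed to compounds over 1 pM to 1 µM. ALP activity was read spectrophotometrically as optical density at 405 nm. Results were expressed as % ALP activity, with EC50 and Emax derived from the concentration series.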

[2] = species: Mus musculus; test: Stimulation of alkaline phosphatase activity in mouse calvarial osteoblasts at 1 pM to 1 uM after 48 hrs by spectrophotometric analysis relative to nifedipine
[3] = species: Mus musculus; test: Stimulation of alkaline phosphatase activity in mouse calvarial osteoblasts assessed as concentration required for maximum activity after 48 hrs by spectrophotometric analysis; procedure, shortened: as §1
[4] = Stimulation of alkaline phosphatase activity in mouse calvarial osteoblasts after 48 hrs by spectrophotometric analysis; procedure, shortened: as §1
[5] = system: Calvarial osteoblast; test: Induction of mineralization in mouse calvarial osteoblasts assessed as increase of mineralized nodules formation measuring concentration required for maximum activity after 21 days by alizarin red-S staining based spectrophotometric analysis; assay type: functional
[6] = system: Calvarial osteoblast; test: Induction of proliferation of mouse calvarial osteoblasts at 1 pM to 1 uM after 48 hrs; assay type: functional, cell-based
[7] = Cytotoxicity against mouse calvarial osteoblasts assessed as cell viability at 1 pM to 1 uM after 48 hrs by MTT assay; assay type: cell-based; conditions: calvarial osteoblast
[8] = system: Calvarial osteoblast; test: Induction of osteoblastogenesis in mouse calvarial osteoblasts assessed as increase in COL1 expression at 100 pM to 10 nM by Western blotting analysis; assay type: functional, cell-based
[9] = system: Calvarial osteoblast; test: Induction of osteoblastogenesis in mouse calvarial osteoblasts assessed as increase in BMP2 expression at 100 pM to 10 nM by Western blotting analysis; assay type: functional, cell-based
[10] = system: Calvarial osteoblast; test: Induction of osteoblastogenesis in mouse calvarial osteoblasts assessed as increase in RUNX2 expression at 100 pM to 10 nM by Western blotting analysis; assay type: functional, cell-based
[11] = system: Calvarial osteoblast; test: Induction of osteoblastogenesis in mouse calvarial osteoblasts assessed as increase in expression of COL1 gene at 100 pM by qPCR analysis relative to control; assay type: functional, cell-based
[12] = system: Calvarial osteoblast; test: Induction of osteoblastogenesis in mouse calvarial osteoblasts assessed as increase in expression of osteocalcin gene at 100 pM by qPCR analysis relative to control; assay type: functional, cell-based
[13] = system: Calvarial osteoblast; test: Induction of osteoblastogenesis in mouse calvarial osteoblasts assessed as increase in expression of ALP gene at 100 pM by qPCR analysis relative to control; assay type: functional, cell-based
[14] = system: Calvarial osteoblast; test: Induction of osteoblastogenesis in mouse calvarial osteoblasts assessed as increase in expression of BMP2 gene at 100 pM by qPCR analysis relative to control; assay type: functional, cell-based
[15] = system: Calvarial osteoblast; test: Induction of osteoblastogenesis in mouse calvarial osteoblasts assessed as increase in expression of RUNX2 gene at 100 pM by qPCR analysis relative to control; assay type: functional, cell-based
[16] = system: Calvarial osteoblast; test: Induction of osteoblastogenesis in mouse calvarial osteoblasts assessed as increase in expression of COL1 gene at 100 pM to 10 nM by qPCR analysis relative to control; assay type: functional
[17] = system: Calvarial osteoblast; test: Induction of osteoblastogenesis in mouse calvarial osteoblasts assessed as increase in expression of osteocalcin gene at 100 pM to 10 nM by qPCR analysis relative to control; assay type: functional
[18] = system: Calvarial osteoblast; test: Induction of osteoblastogenesis in mouse calvarial osteoblasts assessed as increase in expression of ALP gene at 100 pM to 10 nM by qPCR analysis relative to control; assay type: functional
[19] = system: Calvarial osteoblast; test: Induction of osteoblastogenesis in mouse calvarial osteoblasts assessed as increase in expression of BMP2 gene at 100 pM to 10 nM by qPCR analysis relative to control; assay type: functional
[20] = system: Calvarial osteoblast; test: Induction of osteoblastogenesis in mouse calvarial osteoblasts assessed as increase in expression of RUNX2 gene at 100 pM to 10 nM by qPCR analysis relative to control; assay type: functional

SMILES | Activity [1] | Activity [2] | Concentration giving maximum ALP activity [3] [pM] | EC50 [4] [µM] | further results
CCOC(=O)c1cc2cc(C3C(C(=O)OC)=C(C)NC(C)=C3C(=O)OC)cc(C(C)(C)C)c2oc1=O | 7% | inactive | 1 | 1.04 | –
COC(=O)C1=C(C)NC(C)=C(C(=O)OC)C1c1ccccc1[N+](=O)[O-] [NIFEDIPINE] | 25% | – | – | 1.45 | Concentration for maximum mineralization [5]: 10000 pM; Activity [6]: Active
CCC(C)c1cc(C2C(C(=O)OC)=C(C)NC(C)=C2C(=O)OC)cc2cc(C(=O)OC)c(=O)oc12 (centres undefined) | 30% | 12% | 1 | 1.19 | Activity [7]: Non-toxic; Concentration for maximum mineralization [5]: 1 pM; Activity [6]: Active; Activity [8]: Active; Activity [9]: Active; Activity [10]: Active; Activity [11]: Active; Activity [12]: Active; Activity [13]: Active; Activity [14]: Active; Activity [15]: Active; fold change (FC) [16]: 1.5; fold change (FC) [17]: 1.5; fold change (FC) [18]: 1.5; fold change (FC) [19]: 1.5; fold change (FC) [20]: 1.5
CCOC(=O)c1cc2cc(C3C(C(=O)OC)=C(C)NC4=C3C(=O)CC(C)(C)C4)cc(C(C)(C)C)c2oc1=O (racemic) | 5% | – | 1 | 1.09 | –
CCOC(=O)C1=C(C)NC2=C(C(=O)CC(C)(C)C2)C1c1cc(C(C)CC)c2oc(=O)c(C(=O)OCC)cc2c1 (racemic) | 3% | inactive | 100 | 1.28 | –
CCOC(=O)C1=C(C)NC2=C(C(=O)CC(C)(C)C2)C1c1cc(C(C)CC)c2oc(=O)c(C(=O)OC)cc2c1 (racemic) | 43% | 17% | 1 | 1.01 | Activity [7]: Non-toxic; Concentration for maximum mineralization [5]: 100 pM; Activity [6]: Active; Activity [8]: Active; Activity [9]: Active; Activity [10]: Active; Activity [11]: Active; Activity [12]: Active; Activity [13]: Active; Activity [14]: Active; Activity [15]: Active; fold change (FC) [16]: 1.5; fold change (FC) [17]: 1.5; fold change (FC) [18]: 1.5; fold change (FC) [19]: 1.5; fold change (FC) [20]: 1.5
CCOC(=O)C1=C(C)NC(C)=C(C(=O)OCC)C1c1cc(C(C)CC)c2oc(=O)c(C(=O)OC)cc2c1 (centres undefined) | 5% | inactive | 100 | 1.14 | –
CCC(C)c1cc(C2C(C(=O)OC)=C(C)NC3=C2C(=O)CCC3)cc2cc(C(=O)OC)c(=O)oc12 (racemic) | 4% | inactive | 10000 | 1.56 | –
CCOC(=O)c1cc2cc(C3C(C(=O)OC)=C(C)NC4=C3C(=O)CCC4)cc(C(C)CC)c2oc1=O (racemic) | 12% | inactive | 100 | 1.23 | –
COC(=O)C1=C(C)NC2=C(C(=O)CC(C)(C)C2)C1c1cc(C(C)(C)C)c2oc(=O)c(C(=O)OC)cc2c1 (racemic) | 10% | inactive | 10000 | 1.53 | –
CCOC(=O)C1=C(C)NC(C)=C(C(=O)OCC)C1c1cc(C(C)(C)C)c2oc(=O)c(C(=O)OC)cc2c1 | 70% | 28% | 100 | 1.1 | Activity [7]: Non-toxic; Concentration for maximum mineralization [5]: 100 pM; Activity [6]: Active; Activity [8]: Active; Activity [9]: Active; Activity [10]: Active; Activity [11]: Active; Activity [12]: Active; Activity [13]: Active; Activity [14]: Active; Activity [15]: Active; fold change (FC) [16]: 1.5; fold change (FC) [17]: 1.5; fold change (FC) [18]: 1.5; fold change (FC) [19]: 1.5; fold change (FC) [20]: 1.5
CCOC(=O)c1cc2cc(C3C(C(=O)OC)=C(C)NC4=C3C(=O)CCC4)cc(C(C)(C)C)c2oc1=O (racemic) | 10% | inactive | 1 | 1.31 | –
CCC(C)c1cc(C=O)cc2cc(C(=O)OC)c(=O)oc12 (centres undefined) | inactive | – | – | – | –
CCOC(=O)c1cc2cc(C3C(C(=O)OC)=C(C)NC(C)=C3C(=O)OC)cc(C(C)CC)c2oc1=O (centres undefined) | 20% | inactive | 10000 | 1.51 | –
CCOC(=O)C1=C(C)NC2=C(C(=O)CCC2)C1c1cc(C(C)(C)C)c2oc(=O)c(C(=O)OCC)cc2c1 (racemic) | 13% | – | 1 | 1.34 | –
CCOC(=O)C1=C(C)NC2=C(C(=O)CC(C)(C)C2)C1c1cc(C(C)(C)C)c2oc(=O)c(C(=O)OCC)cc2c1 (racemic) | 4% | inactive | 10000 | 1.56 | –
CCOC(=O)c1cc2cc(C3C(C(=O)OC)=C(C)NC4=C3C(=O)CC(C)(C)C4)cc(C(C)CC)c2oc1=O (racemic) | 39% | 16% | 1 | 1.19 | –
CCOC(=O)c1cc2cc(C=O)cc(C(C)CC)c2oc1=O (centres undefined) | 6% | inactive | 10000 | 1.49 | –
CCOC(=O)c1cc2cc(C=O)cc(C(C)(C)C)c2oc1=O | inactive | – | – | – | –
COC(=O)c1cc2cc(C=O)cc(C(C)(C)C)c2oc1=O | inactive | – | – | – | –
CCOC(=O)C1=C(C)NC2=C(C(=O)CCC2)C1c1cc(C(C)CC)c2oc(=O)c(C(=O)OCC)cc2c1 (racemic) | 35% | 14% | 1 | 1.01 | –
CCOC(=O)C1=C(C)NC2=C(C(=O)CCC2)C1c1cc(C(C)(C)C)c2oc(=O)c(C(=O)OC)cc2c1 (racemic) | 4% | inactive | 1 | 1.26 | –
COC(=O)C1=C(C)NC2=C(C(=O)CCC2)C1c1cc(C(C)(C)C)c2oc(=O)c(C(=O)OC)cc2c1 (racemic) | 14% | inactive | 100 | 1.34 | –
COC(=O)C1=C(C)NC(C)=C(C(=O)OC)C1c1cc(C(C)(C)C)c2oc(=O)c(C(=O)OC)cc2c1 | inactive | – | – | – | –
CCOC(=O)C1=C(C)NC(C)=C(C(=O)OCC)C1c1cc(C(C)CC)c2oc(=O)c(C(=O)OCC)cc2c1 (centres undefined) | 4% | inactive | 100 | 1.23 | –
